Reference: paper PMC2802674 (Carcinogenesis, 2009)
Each block holds one molecule with its values, some of them ahead of it.

Experiments:
[1] = tested on: 12-O-tetradecanoyl phorbol 13-acetate responsive element and nuclear factor-kappaB-binding activity; conditions: in an ROS-dependent fashion; cited from earlier work
[2] = tested on: human lymphoblastoid TK6 cells; conditions: cited from earlier work; for viability: TK6 cells exposed to millimolar concentrations; for cell death: TK6 cells
hepatic DNA = conditions: rats given 0.5 mmol/kg, 24 h, HPLC/MS/MS; cited from earlier work
Calf thymus DNA = assay: Formation of DNA adducts by [14C]alkylanilines in vitro with human hepatic S9; type: biochemical; conditions: human S9, 25–1000 nM alkylaniline (Figure 3)
Summary of the method: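 Calf thymus DNA (1 mg/ml) was incubated with human hepatic S9 (2 mg/ml) in 50 mM Tris pH 7.4 with NADPH regeneration (1.3 mM NADP+, 3.3 mM glucose-6-phosphate, 3.3 mM MgCl2, 0.1 U G6P dehydrogenase) and [14C]alkylaniline at 25, 100 or 1000 nM. Purified DNA-bound radiolabel was measured by accelerator mass spectrometry, as adducts per 10^8 nucleotides (±SD; N = 4).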

ct-DNA = assay: Effect of Phase II conjugation activity on DNA adduct formation in vitro; type: biochemical; conditions: human liver S9, 1 μM [14C]amine, 6 h at 37°C, NAT cofactors
[3] = tested on: S9 from human, rat, dog and mouse liver; conditions: cited from earlier work
tissue DNA = conditions: C57/BL6 mice, dose ∼1 μmol/kg, accelerator mass spectrometry; cited from earlier work
bladder cancer [4] = conditions: population-based study, Los Angeles county; cited from earlier work
[5] = tested on: HPRT gene of human lymphoblastoid TK6 cells; conditions: cited from earlier work
[6] = tested on: AA8 CHO cells (NER proficient) and UV5 cells (NER deficient); type: cell-based, Chinese hamster; conditions: for cytotoxicity: AA8 and UV5 cells, absence of human liver S9, 100 μM–1 mM; for influence of NER status on cytotoxicity: UV5 (NER deficient) versus AA8 (NER proficient), absence of human liver S9
Summary of the method: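 AA8 (NER-proficient) and UV5 (NER-deficient; induced XPD/ERCC2 defect) CHO lines, neither expressing significant phase I or II enzymes, exposed to parent alkylanilines at 50 μM–1 mM without human liver S9. Viability was scored by trypan blue exclusion 24 h after treatment.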

[7] = tested on: AA8 CHO cells (NER proficient) and UV5 cells (NER deficient); assay: aprt mutant fraction in AA8 and UV5 CHO cells, 8-azaadenine selection; type: cell-based, Chinese hamster; conditions: absence of human liver S9, 100 μM–1 mM
Summary of the method: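 AA8 (NER-proficient) and UV5 (NER-deficient, XPD/ERCC2 defect) CHO cells, neither expressing significant phase I or phase II enzymes, were exposed without human liver S9. Doses were parent alkylanilines at 50 μM–1 mM, or N-hydroxy and aminophenol metabolites at 5–500 μM. Mutant fraction at the heterozygous aprt locus was determined by 8-azaadenine selection.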

[8] = tested on: CHO cells that are NER deficient (or proficient) and express mouse P4501A2 plus human aryl sulfotransferase or NAT genes; type: cell-based, Chinese hamster; conditions: for contribution of aryl sulfotransferase relative to NAT2: NER-deficient cells expressing CYP1A2 and either phase II enzyme; for potency in inducing both responses (cytotoxicity and mutagenicity), influence of NER status: cell lines expressing CYP1A2 and NAT2; for cytotoxicity: two cell lines both deficient in NER, one expressing CYP1A2 and NAT2, 100 μM –1 mM
Summary of the method: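 CHO lines derived from AA8 via UV5 (NER-deficient through an induced XPD/ERCC2 defect). UV5P3 carries mouse CYP1A2 cDNA and was further transfected with human aryl sulfotransferase (HAST1) or NAT2; NER-proficient counterparts were also used. Exposure to parent alkylanilines at 50 μM–1 mM, or to N-hydroxy or aminophenol metabolites at 5–500 μM. Viability was scored by trypan blue exclusion 24 h after treatment.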

[9] = tested on: CHO cells that are NER deficient (or proficient) and express mouse P4501A2 plus human aryl sulfotransferase or NAT genes; type: cell-based, Chinese hamster; conditions: two cell lines both deficient in NER, one expressing CYP1A2 and NAT2, 100 μM –1 mM
Summary of the method: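 These are engineered CHO lines, heterozygous at aprt. UV5 (NER-deficient, XPD/ERCC2 defect) transfected with mouse CYP1A2, then human NAT2 or aryl sulfotransferase; NER-proficient counterparts were included. Parent alkylanilines were dosed at 50 μM–1 mM, and N-hydroxy or aminophenol metabolites at 5–500 μM. Mutant fraction was determined by 8-azaadenine selection.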

rat liver microsomes = conditions: unpublished results; cited from earlier work
human liver microsomes = conditions: unpublished results; cited from earlier work
[10] = tested on: recombinant human P450s (1A1, 1A2, 1B1, 2A6 and 2E1); conditions: five recombinant human P450s tested; unpublished results; cited from earlier work
male and female rats = conditions: dose-dependent; cited from earlier work
humans = conditions: ref International Agency for Cancer; cited from earlier work
Salmonella typhimurium = conditions: multiple bacterial strains, presence or absence of exogenous activating systems; cited from earlier work
Escherichia coli = conditions: cited from earlier work
[11] = tested on: mouse L5178Y lymphoma cells; conditions: with and without exogenous metabolic activation; cited from earlier work
[12] = tested on: Chinese hamster ovary (CHO) cells; conditions: with and without exogenous metabolic activation; cited from earlier work
E.coli K12 = conditions: host-mediated assay after feeding to mice; cited from earlier work
Drosophila melanogaster = conditions: feeding or injecting; cited from earlier work
bone marrow of male mice = conditions: oral doses of up to 375 mg/kg/day; cited from earlier work
rat hepatocytes = conditions: cited from earlier work
mice = conditions: oral administration, hydrochloride salt, ref International Agency for Cancer; cited from earlier work
rats = conditions: oral administration, hydrochloride salt, ref International Agency for Cancer; cited from earlier work
bladder cancer [13] = conditions: occupationally exposed workers; cited from earlier work
[14] = rats, urine; cited from earlier work
Nrf2 = conditions: in vivo in mice; cited from earlier work

SMILES: N[C@@H](CCC(=O)N[C@@H](CSc1cc(O)c(SC[C@H](NC(=O)CC[C@H](N)C(=O)O)C(=O)NCC(=O)O)c(SC[C@H](NC(=O)CC[C@H](N)C(=O)O)C(=O)NCC(=O)O)c1O)C(=O)NCC(=O)O)C(=O)O [TGHQ, 2,3,5-tris-(glutathion-S-yl)hydroquinone]
effect on TRE and NF-kappaB-binding activity [1]: modulates

SMILES: CCc1cccc(NO)c1 [N-hydoxy-3-EA]
viability [2]: did not cause reduced viability

SMILES: Nc1ccc(-c2ccccc2)cc1 [4-aminobiphenyl, reference compound]
hepatic DNA adducts (hepatic DNA): ~500 adducts per 10^8 normal bases

DNA binding of 3-EA compared with the other two alkylanilines (Calf thymus DNA): nearly identical to ∼6-fold less
SMILES: CCc1cccc(N)c1 [3-EA, 3-ethylaniline]
decrease of DNA adduct level by promotion of NAT activity (ct-DNA): 28%
N-hydroxylation rate compared with 3,5-DMA or 2,6-DMA [3]: several times greater
labeling of tissue DNA (tissue DNA): detectable labeling of DNA
association with bladder cancer risk (bladder cancer [4]): independently associated with risk for development of bladder cancer
viability [2]: did not cause reduced viability

SMILES: Cc1cc(C)cc(NO)c1 [N-hydroxy-3,5-DMA]
HPRT mutagenicity [5]: mutagenic

SMILES: Cc1cccc(C)c1N [2,6-DMA, 2,6-dimethylaniline]
decrease of DNA adduct level by promotion of NAT activity (ct-DNA): 78%
cytotoxicity [6]: cytotoxic
influence of NER status on cytotoxicity [6]: enhanced by NER deficiency
mutagenicity [7]: not mutagenic
contribution of aryl sulfotransferase relative to NAT2 [8]: more effective in potentiating cytotoxicity but not mutagenicity
potency in inducing both responses (cytotoxicity and mutagenicity), influence of NER status [8]: greatly enhanced in the NER-deficient cells
cytotoxicity [8]: cytotoxic
mutagenicity [9]: mutagenic only in cells expressing the metabolizing enzymes
conversion to the corresponding hydroxylamine (rat liver microsomes): undetectable activity
conversion to the corresponding hydroxylamine (human liver microsomes): readily apparent
N-hydroxylation activity [10]: only 2A6 exhibited N-hydroxylation activity
hepatic DNA adducts (hepatic DNA): < 3.2 adducts per 10^8 normal bases
labeling of tissue DNA (tissue DNA): detectable labeling of DNA
tumour induction (male and female rats): inducing carcinomas and papillary adenomas of the nasal cavity
carcinogenicity category (humans): Group 2B
association with bladder cancer risk (bladder cancer [4]): independently associated with risk for development of bladder cancer
mutagenicity (Salmonella typhimurium): neither mutagenic
activity in DNA damage and repair assay (Escherichia coli): nor was it active
mutation induction [11]: induced mutations
genotoxic effects induced [12]: sister chromatid exchange and chromosomal aberrations
genotoxic effect (E.coli K12): No genotoxic effect
sex-linked recessive lethal effect (Drosophila melanogaster): nor was feeding or injecting it effective
micronuclei (bone marrow of male mice): No increase of micronuclei
unscheduled DNA synthesis (rat hepatocytes): did not induce unscheduled DNA synthesis
cell death [2]: induced cell death

SMILES: Cc1cc(C)cc(N)c1 [3,5-DMA, 3,5-dimethylaniline]
enhancement of DNA adduct formation by promotion of NAT activity (ct-DNA): 53%
cytotoxicity [6]: cytotoxic
influence of NER status on cytotoxicity [6]: enhanced by NER deficiency
mutagenicity [7]: not mutagenic
contribution of aryl sulfotransferase relative to NAT2 [8]: more effective in potentiating cytotoxicity but not mutagenicity
potency in inducing both responses (cytotoxicity and mutagenicity), influence of NER status [8]: greatly enhanced in the NER-deficient cells
cytotoxicity [8]: cytotoxic
mutagenicity [9]: mutagenic only in cells expressing the metabolizing enzymes
labeling of tissue DNA (tissue DNA): detectable labeling of DNA
association with bladder cancer risk (bladder cancer [4]): independently associated with risk for development of bladder cancer
cell death [2]: induced cell death

SMILES: Cc1ccc(N)c(C)c1 [2,4-dimethylaniline]
hepatic DNA adducts (hepatic DNA): < 3.2 adducts per 10^8 normal bases

SMILES: Cc1ccccc1N [o-toluidine]
tumour induction (mice): increased incidence of haemangiomas and haemangiosarcomas and hepatocellular carcinomas or adenomas
tumour induction (rats): increased the incidence of tumours in multiple organs
carcinogenicity category (humans): Group 1
human carcinogenicity finding (bladder cancer [13]): is indeed a human bladder carcinogen
production of an N-hydroxylamine in vivo [14]: urinary excretion of N-hydroxy-o-toluidine

SMILES: CC(=O)Nc1ccc(O)cc1 [acetaminophen]
Nrf2 nuclear translocation (Nrf2): can initiate nuclear translocation of Nrf2
